From ChEMBL document CHEMBL1126758, “Synthesis and structure-activity studies of a series of spirooxazolidine-2,4-diones: 4-oxa analogues of the muscarinic agonist 2-ethyl-8-methyl-2,8-diazaspiro[4.5]decane-1,3-dione” (J Med Chem, 1993)
Positions count from the first letter of the chain named.

Key:
[1] = target: T1, Muscarinic acetylcholine receptor M1 (Rattus norvegicus, UniProt P08482); test: Displacement of [3H]pirenzepine from rat cortex membrane expressing muscarinic M1 receptor
T1 sequence (P08482 whole entry): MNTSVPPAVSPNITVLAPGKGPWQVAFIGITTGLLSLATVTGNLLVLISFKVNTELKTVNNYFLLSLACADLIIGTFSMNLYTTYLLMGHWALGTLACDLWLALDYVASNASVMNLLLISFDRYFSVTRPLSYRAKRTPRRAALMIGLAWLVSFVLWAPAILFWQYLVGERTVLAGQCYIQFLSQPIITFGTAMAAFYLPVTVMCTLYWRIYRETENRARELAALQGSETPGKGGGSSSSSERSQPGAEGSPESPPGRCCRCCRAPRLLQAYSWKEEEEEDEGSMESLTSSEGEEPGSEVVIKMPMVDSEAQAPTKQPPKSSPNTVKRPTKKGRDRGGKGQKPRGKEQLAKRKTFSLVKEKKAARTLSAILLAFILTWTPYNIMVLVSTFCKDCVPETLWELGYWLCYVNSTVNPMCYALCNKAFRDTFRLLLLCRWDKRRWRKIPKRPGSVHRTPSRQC
In short: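 M1 binding: male Wistar rat cerebral cortex membranes were resuspended in 8.3 mM Tris-HCl with 1.25 mM MnCl2, pH 7.4. Membranes (250 μg protein) were incubated with about 1.0 nM [3H]pirenzepine for 60 min at 25 °C. Atropine 10 μM defined nonspecific binding. Bound radioactivity was collected by filtration and counted by scintillation. IC50 came from logit-log analysis, converted by Cheng-Prusoff to Ki; single experiment in triplicate.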

[2] = Minimum dose required for subcutaneous administration to improve scopolamine-induced impairment of passive avoidance task in mouse(anti-amnesic effect)
Mus musculus [3] = test: Dose required to reduce the rectal temperature (hypothermia) by 2 degree Celsius was determined in vivo in mice; type: functional
In short: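 Rectal temperature of male ICR mice was taken with a thermoprobe before and 30 min after sc dosing. Dosing started at 30 mg/kg and fell by thirds until a drop over 2 °C no longer occurred, giving ED Δ2°C. Each dose group had 3-6 mice.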

Rattus norvegicus [4] = test: Increase in blood pressure of pithed rats after intravenous administration at 3 mg/kg; type: functional
In short: (§1)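 Male Wistar rats (ca. 200–300 g) were ether-anesthetized, tracheally catheterized, pithed with a steel rod and ventilated with room air. Drugs were given iv via the left femoral vein. Arterial pressure was recorded from the left common carotid artery, with body temperature held at 37 °C.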

Mus musculus [5] = test: Dose producing more than 30 mg of saliva as a total amount was determined in vivo in mice; type: functional
In short: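 Male ICR mice were dosed sc, and saliva was collected at 15 and 45 min after dosing. ED30mg is the dose giving more than 30 mg total saliva. Dosing started at 30 mg/kg and fell stepwise by thirds. Each dose group had 3-6 mice.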

[6] = tested on: Muscarinic acetylcholine receptors M1 & M2 (Rattus norvegicus); test: The ratio of Ki for M2 receptor to the Ki for M1 receptor was determined
[7] = target: T2, Muscarinic acetylcholine receptor M2 (Rattus norvegicus, UniProt P10980); test: Tested against muscarinic M2 receptor by displacement of [3H]quinuclidinyl benzilate from rat cerebellum membrane; type: tissue-based
T2 sequence (P10980 whole entry): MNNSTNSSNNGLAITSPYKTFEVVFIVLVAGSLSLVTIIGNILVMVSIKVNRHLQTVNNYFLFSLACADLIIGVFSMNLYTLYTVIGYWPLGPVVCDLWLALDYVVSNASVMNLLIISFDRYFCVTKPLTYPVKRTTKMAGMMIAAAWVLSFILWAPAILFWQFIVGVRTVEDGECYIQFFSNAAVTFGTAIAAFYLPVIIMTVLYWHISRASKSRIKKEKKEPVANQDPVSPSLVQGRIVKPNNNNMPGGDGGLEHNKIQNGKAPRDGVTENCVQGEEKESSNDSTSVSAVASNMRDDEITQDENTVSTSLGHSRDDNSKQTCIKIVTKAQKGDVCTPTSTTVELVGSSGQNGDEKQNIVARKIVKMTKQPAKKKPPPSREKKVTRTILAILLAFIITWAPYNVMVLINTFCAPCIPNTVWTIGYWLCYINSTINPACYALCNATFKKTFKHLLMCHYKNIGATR
In short: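 M2 binding: male Wistar rat cerebellum membranes (150 μg protein) were incubated with 0.06 nM [3H]QNB in 50 mM Na+/K+ phosphate, pH 7.4, for 60 min at 25 °C. Atropine 10 μM defined nonspecific binding. Bound radioactivity was collected by filtration and counted by scintillation. Ki came from logit-log IC50 with Cheng-Prusoff correction; single experiment in triplicate, with 95% confidence intervals.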

[8] = target: T2, Muscarinic acetylcholine receptor M2; test: Compound tested in vitro for displacement of [3H]quinuclidinyl benzilate from rat cerebellum membrane expressing muscarinic M2 receptor; type: tissue-based
In short: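 Male Wistar rat cerebellum homogenised in 0.32 M sucrose, spun at 900g then 11500g (4 °C), pellet washed in 5 mM Tris-HCl pH 7.4, stored -80 °C. Incubation in 50 mM Na+/K+ phosphate pH 7.4 with 0.06 nM [3H]QNB and 150 μg protein, 60 min at 25 °C. Nonspecific binding with 10 μM atropine. Filtration, scintillation counting. Triplicate, single experiment. Logit-log IC50 converted to Ki by Cheng-Prusoff.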

[9] = target: T3, Muscarinic acetylcholine receptor M2 (Mus musculus) (UniProt Q9ERZ4); test: In vivo muscarinic effect of […] hypothermia against central M2 receptor in mice at dose under 30 mg/kg sc (2 degree Celsius); type: functional, organism-based; set-up: dose 30 mg/kg
T3 sequence (whole entry): T2 sequence (P10980 whole entry) with V270G, R316K, K321R, A331T, V336A
In short: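 Male ICR mice given test compound subcutaneously. Rectal temperature taken by thermoprobe before dosing and 30 min after. ED for a 2 °C fall was found by starting at 30 mg/kg and lowering each dose to one-third of the previous until no drop over 2 °C was seen. 3-6 mice per dose group.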

Mus musculus [10] = test: Dose sc producing more than 30 mg of saliva as a total amount was determined in vivo in mice; type: functional
In short: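 Male ICR mice given test compound subcutaneously. Saliva collected at 15 and 45 min after dosing. ED30mg is the dose giving more than 30 mg total saliva. Start at 30 mg/kg, then lower each dose to one-third of the previous until the criterion fails. 3-6 mice per dose group.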

Rattus norvegicus [11] = test: Increase in blood pressure of pithed rats after intravenous administration at 0.1 mg/kg; type: functional; in short: as §1
[12] = target: T4, Muscarinic acetylcholine receptor M1 (Rattus norvegicus) (UniProt P08482); test: Compound was tested for percent inhibition against displacement of [3H]pirenzepine from rat cortex membrane expressing muscarinic M1 receptor at 10^-6 M
T4 sequence (whole entry): T1 sequence (P08482 whole entry)

Row | Structure (SMILES) | Ki [1] [µM] | MED [2] [mg/kg] | inhibition [12] [%] | also measured
1 | CN1CCC2(CC1)OC(=S)N(c1ccccc1)C2=O | 4 | – | – | –
2 | CCN1C(=O)OC2(CCCN(C)C2)C1=O (configuration not stated) | > 10 | > 30 | – | –
3 | CCN1C(=O)OC2(CCN(C)CC2)C1=O.Cl | 5 | 0.3 | – | ED delta (Mus musculus [3]): >30 mg/kg; BP (Rattus norvegicus [4]): 24 mmHg; ED30 (Mus musculus [5]): 30 mg/kg; M2/M1 Index [6]: 1.5; Ki [7]: 7.8 µM
4 | CCN1C(=O)C2(CCN(C)CC2)OC1=S | 0.89 | – | – | Ki [8]: 4.3 µM; ED delta [9]: 30 mg/kg; ED30 (Mus musculus [10]): 30 mg/kg
5 | Br.CCN1C(=O)CC2(CCN(C)CC2)C1=O | 0.46 | 0.1 | – | ED delta (Mus musculus [3]): 1 mg/kg; Ki [8]: 0.97 µM; BP (Rattus norvegicus [11]): 12 mmHg; M2/M1 Index [6]: 2.1; ED30 (Mus musculus [10]): 0.5 mg/kg
6 | CCN1C(=O)OC2(CCN(CC#CCOC(=O)Nc3cccc(Cl)c3)CC2)C1=O | > 10 | > 30 | 0 | –
7 | CCN1C(=O)OC2(CCN(C)C2)C1=O (configuration not stated) | > 10 | > 30 | – | –
8 | COC(=O)CCCN1C(=O)OC2(CCN(C)CC2)C1=O | 6.4 | > 30 | – | –
9 | CCN1C(=O)OC2(CCN(Cc3ccccc3)CC2)C1=O | > 10 | – | 2 | –
10 | CN1CCC2(CC1)OC(=O)NC2=O | > 10 | > 30 | 0 | –
11 | CN1CCC2(CC1)OC(=O)N(CCN1CCOCC1)C2=O | > 10 | > 30 | 10 | –
12 | CN1CCC2(CC1)OC(=S)NC2=O | > 10 | 30 | 0 | –
13 | CN1CCC2(CC1)OC(=O)N(c1cccc(Cl)c1)C2=O | 12 | 0.3 | – | –
14 | CCN1C(=O)OC2(CCN(CCCC(=O)OC)CC2)C1=O | > 10 | 30 | 0 | –
15 | C=CCN1C(=O)OC2(CCN(C)CC2)C1=O | 5.1 | > 30 | – | –
16 | COC(=O)CN1C(=O)OC2(CCN(C)CC2)C1=O | > 10 | – | 40 | –
17 | CN1CCC2(CC1)OC(=S)N(C(C)(C)C)C2=O.Cl | 0.21 | – | – | Ki [8]: 2.1 µM; ED delta [9]: 30 mg/kg; ED30 (Mus musculus [10]): > 30 mg/kg
18 | CN1CCC2(CC1)OC(=O)N(C)C2=O | 16 | > 30 | – | –
19 | CN1CCC2(CC1)OC(=O)N(CC(N)=O)C2=O | > 10 | > 30 | 36 | –
20 | CCN1C(=O)OC2(CCNCC2)C1=O.Cl | 7.8 | 0.3 | – | ED delta (Mus musculus [3]): >30 mg/kg; ED30 (Mus musculus [5]): > 30 mg/kg
21 | CN1CCC2(CC1)OC(=O)N(C(C)(C)C)C2=O | 1.5 | – | – | –
